Calls of active or inactive are those of the source. The rule behind the calls is not given here.
Legend:
Platelet [1] = assay: Antiplatelet activity against thrombin receptor-activating peptide-6-induced platelet aggregation in human blood at 6.25 x 10^-4 M measured for 6 mins by multiplate electrical impedance aggregometry; type: functional, cell-based
Outline: (§1)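 Hirudin-anticoagulated (final […]) healthy-donor whole blood, used within 0.5–1 h. Compound in saline to final 6.25 × 10⁻⁴ M; saline control, acetylsalicylic acid 6.25 × 10⁻⁴ M reference. Blood mixed with saline at 37 °C for 180 s, then agonist at final TRAP-6 […], arachidonic acid 0.5 mM or ADP […]. Impedance recorded 6 min; AUC from mean of two curves, accepted if within 20%.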

MCF7 = assay: Cytotoxicity against human ER-positive MCF7 cells at 1.5 x 10^-4 after 48 hrs; type: cell-based; details: mcf7, 48 h
Plasma [2] = assay: Anticoagulant activity in human plasma assessed as effect on prothrombin level by PT clotting time with factor II deficient plasma
NCI-H460 = assay: Cytotoxicity against human NCI-H460 cells at 1.5 x 10^-4 after 48 hrs; type: cell-based; details: nci-h460, 48 h
Platelet [3] = assay: Antiplatelet activity against adenosine diphosphate-induced platelet aggregation in human blood at 6.25 x 10^-4 M measured for 6 mins by multiplate electrical impedance aggregometry; type: functional, cell-based; outline: as §1
Platelet [4] = assay: Antiplatelet activity against arachidonic acid-induced platelet aggregation in human blood at 6.25 x 10^-4 M measured for 6 mins by multiplate electrical impedance aggregometry; type: functional, cell-based; outline: as §1
Plasma [5] = assay: Anticoagulant activity in human plasma assessed as effect on APC level using CBS 42.46 as synthetic substrate; type: functional, cell-free
Outline: (§2)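 Compound in saline added to citrated human plasma. Protein C activated by a snake venom-derived activator; enzyme formed quantified by amidolytic activity on chromogenic substrate CBS 42.46. Calibration curve linear 3–150%; normal and pathological control plasmas verify accuracy. Compounds at 1 × 10⁻³ M.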

Plasma [6] = assay: Anticoagulant activity in human plasma assessed as effect on prothrombin level by PT clotting time with factor II deficient plasma at 1 x 10^-3 M
Plasma [7] = assay: Anticoagulant activity in human plasma assessed as effect on APC level using CBS 42.46 as synthetic substrate at 1 x 10^-3 M; type: functional; outline: as §2
[8] = Cytotoxicity against human A375-C5 cells at 1.5 x 10^-4 after 48 hrs; type: cell-based; details: a375-c5, 48 h
Plasma [9] = assay: Anticoagulant activity in human plasma assessed as concentration required to double prothrombin time at 5 x 10^-3 M; type: functional, cell-free
Outline: (§3)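 Pooled citrated human plasma; compounds in water (10% DMSO for some), final 5 × 10⁻³ to 0.05 × 10⁻³ M; heparin 0.1–10 UI/mL as reference. APTT, PT and TT measured on a coagulometer with commercial kits, clotting time in s. Duplicates repeated on three days (n = 6). Concentration doubling clotting time obtained by linear regression of each concentration-response curve.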

[10] = target: Antithrombin-III (Bos taurus) (UniProt P41361); assay: Inhibition of bovine antithrombin-3 at 1 x 10^-3 M
Antithrombin-III (Bos taurus), sequence (P41361 whole entry): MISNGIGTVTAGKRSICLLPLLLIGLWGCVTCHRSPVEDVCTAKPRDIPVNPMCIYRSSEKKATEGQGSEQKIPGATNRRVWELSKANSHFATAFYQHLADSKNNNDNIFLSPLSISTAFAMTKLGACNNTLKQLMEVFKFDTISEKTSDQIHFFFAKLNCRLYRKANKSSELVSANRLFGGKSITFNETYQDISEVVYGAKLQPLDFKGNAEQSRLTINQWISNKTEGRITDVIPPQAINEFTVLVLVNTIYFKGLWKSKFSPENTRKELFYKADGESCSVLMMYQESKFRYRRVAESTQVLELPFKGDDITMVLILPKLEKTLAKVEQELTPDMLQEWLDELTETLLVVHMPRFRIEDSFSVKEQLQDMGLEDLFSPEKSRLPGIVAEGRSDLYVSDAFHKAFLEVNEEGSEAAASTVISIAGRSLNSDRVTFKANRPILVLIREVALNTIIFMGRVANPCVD

Plasma [11] = assay: Anticoagulant activity in human plasma assessed as concentration required to double activated partial thromboplastin time; type: functional; outline: as §3
[12] = target: Prothrombin (Homo sapiens) (UniProt P00734); assay: Inhibition of human thrombin using Tosyl-Gly-Pro-Arg-p-nitroaniline as substrate at 1 x 10^-3 M by chromogenic substrate hydrolysis assay
Outline: (§4)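 Chromogenic hydrolysis in 50 mM Tris/HCl pH 8.3, 227 mM NaCl, 0.1% BSA, with and without bovine antithrombin III (1 U/mL final). Human factor Xa 0.5 U/mL with CBS 31.39 […], or human thrombin 0.06 U/mL with Chromozym TH […]. Absorbance at 405 nm, enzyme-free blank subtracted; initial slope vs water control gives % inhibition. Compounds at 1 × 10⁻³ M; n = 6.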

Plasma [13] = assay: Anticoagulant activity in human plasma assessed as concentration required to double thrombin time at 5 x 10^-3 M; type: functional, cell-free; outline: as §3
[14] = target: Coagulation factor X (Homo sapiens) (UniProt P00742); assay: Inhibition of human factor 10a using CH3SO2-D-Leu-Gly-Arg-pNA, AcOH as substrate at 1 x 10^-3 M by chromogenic substrate hydrolysis assay; outline: as §4
Coagulation factor X (Homo sapiens), sequence (P00742 41-179 limits assumed): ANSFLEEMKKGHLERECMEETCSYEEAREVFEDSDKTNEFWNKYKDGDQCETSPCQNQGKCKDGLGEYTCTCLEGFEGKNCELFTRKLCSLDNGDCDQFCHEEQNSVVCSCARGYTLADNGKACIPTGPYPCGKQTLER
Coagulation factor X (Homo sapiens), sequence (P00742 235-488 limits assumed): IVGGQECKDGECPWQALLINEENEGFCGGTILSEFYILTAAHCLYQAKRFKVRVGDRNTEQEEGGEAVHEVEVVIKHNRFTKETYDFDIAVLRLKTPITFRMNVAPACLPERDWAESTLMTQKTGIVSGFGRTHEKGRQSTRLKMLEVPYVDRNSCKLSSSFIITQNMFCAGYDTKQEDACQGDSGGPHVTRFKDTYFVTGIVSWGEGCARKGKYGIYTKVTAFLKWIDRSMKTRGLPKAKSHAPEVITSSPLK

Plasma [15] = assay: Anticoagulant activity in human plasma assessed as concentration required to double prothrombin time; type: functional; outline: as §3
[16] = Antiplatelet activity against collagen-epinephrine-activated platelet in human blood assessed as closure time at 6.25 x 10^-4 M; type: functional
Outline: (§5)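 Healthy-donor whole blood collected into hirudin (final […]), analysed within 0.5–1 h. Closure time measured in a PFA-100 under high shear through an aperture, platelets activated by a collagen-coated membrane with ADP or epinephrine.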

Blood [17] = assay: Anticoagulant activity in human whole blood assessed as clotting time at 6.25 x 10'4 M by thromboelastography assay; type: functional
Outline: (§6)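 Citrated whole blood (citrate:blood 1:9) from healthy donors. Compound in saline diluted 1:16 into blood to final 3.12 × 10⁻⁴ or 6.25 × 10⁻⁴ M; saline control. Thromboelastography with intrinsic activator (InTEM); R clotting time and K clot formation time in s. Mean of three independent experiments in duplicate.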

[18] = Antiplatelet activity against collagen-ADP-activated platelet in human blood assessed as closure time at 6.25 x 10^-4 M; type: functional; outline: as §5
Blood [19] = assay: Anticoagulant activity in human whole blood assessed as clotting formation time at 6.25 x 10'4 M by InTEM-TEG assay; type: functional; outline: as §6
Mus musculus = species: Mus musculus; assay: Acute hepatic toxicity in CD1 mouse; type: organism-based; details: in vivo

inhibition [10] | inhibition [12] | inhibition [14] | SMILES | AUC (Platelet [1]) [AU.min] | Activity (MCF7) | Activity (NCI-H460) | AUC (Platelet [3]) [AU.min] | AUC (Platelet [4]) [AU.min] | Activity (Plasma [6]) [%] | Activity (Plasma [7]) [%] | Activity [8] | 2aPTT (Plasma [11]) | Activity (Plasma [11]) | Activity (Plasma [13]) | 2PT (Plasma [15]) [mM] | Activity (Plasma [15]) | also measured
– | – | – | C[C@@H]1O[C@@H](OC[C@H]2O[C@@H](Oc3c(-c4ccc(OCCOS(=O)(=O)[O-])c(OCCOS(=O)(=O)[O-])c4)oc4cc(OCCOS(=O)(=O)[O-])cc(O)c4c3=O)[C@H](OS(=O)(=O)[O-])[C@@H](OS(=O)(=O)[O-])[C@@H]2OS(=O)(=O)[O-])[C@H](OS(=O)(=O)[O-])[C@H](OS(=O)(=O)[O-])[C@H]1OS(=O)(=O)[O-].[Na+].[Na+].[Na+].[Na+].[Na+].[Na+].[Na+].[Na+].[Na+] | 840 | Non-toxic | Non-toxic | 330 | 330 | 10.9 | 38.5 | Non-toxic | – | – | – | – | – | Activity (Plasma [2]): Dose-dependent effect; Activity (Plasma [5]): Dose-dependent effect
inactive | inactive | inactive | O=C(O)c1cc(OS(=O)(=O)[O-])c(OS(=O)(=O)[O-])c(OS(=O)(=O)[O-])c1.[Na+].[Na+].[Na+] | – | Non-toxic | Non-toxic | – | – | 61.5 | 101 | Non-toxic | 1.96 mM | Dose-dependent effect | inactive | – | – | Activity (Plasma [9]): inactive
inactive | inactive | inactive | Cc1cc(=O)oc2cc(O[C@@H]3O[C@H](COS(=O)(=O)[O-])[C@@H](OS(=O)(=O)[O-])[C@H](OS(=O)(=O)[O-])[C@H]3OS(=O)(=O)[O-])ccc12.[Na+].[Na+].[Na+].[Na+] | – | Non-toxic | Non-toxic | – | – | 64.5 | 97 | Non-toxic | 1.18 mM | Dose-dependent effect | inactive | > 5 | Dose-dependent effect | –
– | – | – | CC(=O)Oc1ccccc1C(=O)O | – | – | – | – | 230 | – | – | – | – | – | – | – | – | –
– | – | – | O=c1oc2c(OS(=O)(=O)O)c(OS(=O)(=O)O)cc3c(=O)oc4c(OS(=O)(=O)O)c(OS(=O)(=O)O)cc1c4c23 | – | – | – | – | – | – | – | – | – | – | inactive | – | – | Activity (Plasma [9]): inactive
inactive | inactive | inactive | O=C1O[C@H]([C@H](COS(=O)(=O)[O-])OS(=O)(=O)[O-])C(OS(=O)(=O)[O-])=C1OS(=O)(=O)[O-].[Na+].[Na+].[Na+].[Na+] [ASCORBIC ACID PERSULFATE] | 1100 | – | – | 680 | 905 | 91.5 | 94 | – | 0.315 mM | Dose-dependent effect | inactive | > 5 | Dose-dependent effect | Time [16]: 121 s; Time (Blood [17]): 205 s; Time [18]: 106 s; Time (Blood [19]): 84 s
inactive | inactive | inactive | O=C(/C=C/c1ccc(OS(=O)(=O)[O-])c(OS(=O)(=O)[O-])c1)O[C@@H]1C[C@](OS(=O)(=O)[O-])(C(=O)O)C[C@@H](OS(=O)(=O)[O-])[C@H]1OS(=O)(=O)[O-].[Na+].[Na+].[Na+].[Na+].[Na+] [CHLOROGENIC ACID PERSULFATE] | – | – | – | – | – | 82 | 95 | – | 3.66 mM | Dose-dependent effect | inactive | – | – | Activity (Plasma [9]): inactive
inactive | inactive | inactive | O=c1ccc2cc(O[C@@H]3O[C@H](COS(=O)(=O)[O-])[C@@H](OS(=O)(=O)[O-])[C@H](OS(=O)(=O)[O-])[C@H]3OS(=O)(=O)[O-])c(OS(=O)(=O)[O-])cc2o1.[Na+].[Na+].[Na+].[Na+].[Na+] [ESCULIN PERSULFATE] | 890 | Non-toxic | Non-toxic | 980 | 980 | 64.5 | 87 | Non-toxic | 0.309 mM | Dose-dependent effect | inactive | > 5 | Dose-dependent effect | Time (Blood [17]): 340 s; Time (Blood [19]): 95 s
– | – | – | COc1ccc(-c2cc(=O)c3c(O)cc(O[C@@H]4O[C@H](CO[C@@H]5O[C@@H](C)[C@H](OS(=O)(=O)[O-])[C@@H](OS(=O)(=O)[O-])[C@H]5OS(=O)(=O)[O-])[C@@H](OS(=O)(=O)[O-])[C@H](OS(=O)(=O)[O-])[C@H]4OS(=O)(=O)[O-])cc3o2)cc1O.[Na+].[Na+].[Na+].[Na+].[Na+].[Na+] [HEXASULFATED DIOSMIN] | 1090 | Non-toxic | Non-toxic | 200 | 340 | 54 | 87 | Non-toxic | 4.35 ×10⁻⁴ M | – | – | – | – | Activity (Mus musculus): Non-toxic
– | – | – | COc1ccc([C@@H]2CC(=O)c3c(O)cc(O[C@@H]4O[C@H](CO[C@@H]5O[C@@H](C)[C@H](OS(=O)(=O)[O-])[C@@H](OS(=O)(=O)[O-])[C@H]5OS(=O)(=O)[O-])[C@@H](OS(=O)(=O)[O-])[C@H](OS(=O)(=O)[O-])[C@H]4OS(=O)(=O)[O-])cc3O2)cc1O.[Na+].[Na+].[Na+].[Na+].[Na+].[Na+] [HEXASULFATED HESPERIDIN] | 1200 | Non-toxic | Non-toxic | 150 | 150 | 47.5 | 85 | Non-toxic | 4.13 ×10⁻⁴ M | – | – | – | – | –
inactive | inactive | inactive | O=S(=O)([O-])OCc1ccccc1O[C@@H]1O[C@H](COS(=O)(=O)[O-])[C@@H](OS(=O)(=O)[O-])[C@H](OS(=O)(=O)[O-])[C@H]1OS(=O)(=O)[O-].[Na+].[Na+].[Na+].[Na+].[Na+] [SALICIN PERSULFATE] | – | Non-toxic | Non-toxic | – | – | 66 | 93 | Non-toxic | 0.899 mM | Dose-dependent effect | inactive | > 5 | Dose-dependent effect | –

— ChEMBL document CHEMBL2150885, “Dual anticoagulant/antiplatelet persulfated small molecules” (Eur J Med Chem, 2011)
